Key:
Assay type in all cases: functional
Mus musculus [1] = experiment: Hypolipidemic activity (14th day serum triglyceride) at 20 mg/kg in CF1 male mice
Outline: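 Separate group of male CF1 mice (~25 g) dosed ip at 20 (mg/kg)/day for 14 days, injections at 11:00 a.m. Bled by tail vein on day 14 into nonheparinized microcapillary tubes, centrifuged 3 min for serum. Triglycerides (mg %) measured on duplicate 50-µL serum samples. Given as % control.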

Mus musculus [2] = experiment: Hypolipidemic activity (16th day serum cholesterol) at 20 mg/kg in CF1 male mice
Outline: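 Male CF1 mice (~25 g), given 20 (mg/kg)/day ip at 11:00 a.m. On day 16, tail-vein blood collected between 8:00 and 9:30 a.m. in alkali-free nonheparinized microcapillaries and centrifuged 3 min. Serum cholesterol (mg %) from duplicate 25-µL nonhemolyzed samples by modified Liebermann-Burchard reaction. Reported as % control.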

Mus musculus [3] = experiment: Hypolipidemic activity (9th day serum cholesterol) at 20 mg/kg in CF1 male mice
Outline: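 Male CF1 mice (~25 g), dosed intraperitoneally at 20 (mg/kg)/day at 11:00 a.m. Tail-vein blood taken on day 9 between 8:00 and 9:30 a.m. into alkali-free nonheparinized microcapillary tubes, spun 3 min for serum. Cholesterol (mg %) in duplicate 25-µL nonhemolyzed serum samples by modified Liebermann-Burchard reaction. Expressed as % control.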

| Compound | Control (Mus musculus [1]) [%] | Control (Mus musculus [2]) [%] | Control (Mus musculus [3]) [%] |
| --- | --- | --- | --- |
| CCCCCN1C(=O)c2ccccc2C1=O | 75 | 58 | 76 |
| CC(=O)CCN1Cc2ccccc2S1(=O)=O | 78 | 81 | 87 |
| C=C(CN1C(=O)c2ccccc2S1(=O)=O)C(=O)O | 101 | 85 | 85 |
| CCCCN1Cc2ccccc2C1=O | 80 | 62 | 68 |
| O=C(O)CCCCN1C(=O)c2ccccc2S1(=O)=O | 44 | 68 | 96 |
| CC(=O)CN1C(=O)c2ccccc2C1=O | <48 | <67 | 80 |
| CC(=O)CN1C(=O)c2ccccc2S1(=O)=O | 66 | 52 | 95 |
| CCCCCN1C(=O)c2ccccc2S1(=O)=O | 62 | 58 | 106 |
| CCCCN1C(=O)c2ccccc2C1=O | 82 | <54 | <72 |
| O=C(O)CCCCCN1C(=O)c2ccccc2C1=O | 51 | 67 | 81 |
| O=C1NCc2ccccc21 | 78 | 87 | 89 |
| O=C(O)CCN1Cc2ccccc2S1(=O)=O | 76 | 59 | 73 |
| O=C(O)CCCCCN1C(=O)c2ccccc2S1(=O)=O | 55 | 76 | 90 |
| O=C(O)CCN1C(=O)c2ccccc2C1=O | <58 | <55 | <74 |
| CCCCN1C(=O)c2ccccc2S1(=O)=O | 76 | 56 | 76 |
| CCCCN1Cc2ccccc2S1(=O)=O | 76 | 68 | 71 |
| O=C(O)CCCCN1C(=O)c2ccccc2C1=O | 54 | 77 | 83 |
| CC(=O)CCN1Cc2ccccc2C1=O | <83 | <84 | 88 |
| CC(=O)CCN1C(=O)c2ccccc2S1(=O)=O | 51 | 62 | 60 |
| CC(=O)CCN1C(=O)c2ccccc2C1=O | <58 | <63 | <67 |
| CC(=O)CCCN1C(=O)c2ccccc2C1=O | <59 | <63 | <71 |
| O=S1(=O)NCc2ccccc21 | 86 | 80 | 82 |
| O=C(O)CCCN1C(=O)c2ccccc2C1=O | 59 | 68 | 80 |
| O=C(O)CCN1C(=O)c2ccccc2S1(=O)=O | 67 | 47 | 96 |
| CC(=O)CCCN1C(=O)c2ccccc2S1(=O)=O | 77 | 77 | 73 |
| O=C(O)CCN1Cc2ccccc2C1=O | 88 | 97 | 87 |
| CCOC(=O)CCN1C(=O)c2ccccc2S1(=O)=O | 61 | 71 | 97 |
| O=C(O)CCCN1C(=O)c2ccccc2S1(=O)=O | 48 | 73 | 85 |
| O=C1NC(=O)c2ccccc21 [PHTHALIMIDE] | 44 | 57 | 63 |
| O=C1NS(=O)(=O)c2ccccc21 [SACCHARIN] | 51 | 67 | 68 |
